Compound activity deposited in PubChem BioAssay by Broad Institute.
PGC1a acetyl up – compounds raising PGC1a acetylation signal, primary screen, PGC1a modulator project, cell-based, U2OS, AlphaScreen, signal-increasing mode. overnight. activation, % at 15.6 µM. 0.21% of 350,000 active. AID 651723, 2012;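 active = every replicate reaching activation of at least 50%, whatever the mean replicate activation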;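 also: hits raise the AlphaScreen acetylation signal above neutral controls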
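System: Flag-PGC1a/GCN5 U2OS cells | Quantity: 7000 cells/well | Times: Overnight compound treatment, 37 °C | Measured by: AlphaScreen proximity luminescence, anti-acetyl-lysine antibody | Dosing: One concentration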
Hits are given with their value; - = inactive. Not all results are given here.

SMILES | PGC1a acetyl up
O=C(COC(=O)c1ccc([N+](=O)[O-])s1)Nc1ccc(F)cc1 | 106.3
CC(C)c1ccc(NC(=O)c2n[nH]c(=O)c3ccccc23)cc1 | -
COC(=O)c1[nH]c2ccc(F)cc2c1NS(=O)(=O)c1ccc(OC)cc1OC | -
COc1cc(OC)c2c(-c3cccc(-c4cccc(C)c4)c3)cc(=O)oc2c1 | 59.8
Cc1cc(Nc2ccccc2)cc(=O)n1C | -
CC1CCCCC12NC(=O)N(CC(=O)NCc1ccc3c(c1)OCO3)C2=O (centres undefined) | -
CC(=O)N(C)C[C@H]1Oc2cc(-c3ccc(C#N)cc3)ccc2S(=O)(=O)N([C@@H](C)CO)C[C@@H]1C | -
COc1ccccc1C(=O)Oc1cc(N)n(S(=O)(=O)c2ccc(C)cc2)n1 | -
CCOC(=O)C1(CC2CCCCO2)CCN(C(=O)Nc2ccc(SC)cc2)CC1 (centres undefined) | -
Cc1ccc(-c2[nH]ncc2/C=C(\C#N)C(=O)NC2CCCCC2)cc1 | -
Cc1cccc(CS(=O)(=O)c2nnc([C@H](Cc3ccccc3)NC(=O)OC(C)(C)C)o2)c1 | -
CCc1ccc(NC(=O)C2CC=CCC2C(=O)O)cc1 (centres undefined) | 82
COc1ccccc1NC(=O)CCC(=O)Nc1ccccc1OC | 54
CCC1(CC)Cc2ccccc2-c2nc(CN(C)C)[nH]c(=O)c21 | 53
CCn1cc([N+](=O)[O-])c(C(=O)NCc2ccc3c(c2)OCO3)n1 | -
Cc1ccc(CNC(=O)C2CC(c3ccc([N+](=O)[O-])cc3)=NO2)cc1 (centres undefined) | 78.5
C=CC(=O)N1C/C(=C/c2ccc(F)cc2)C(=O)/C(=C\c2ccc(F)cc2)C1 | -
Cc1ccccc1-c1nc(SCc2ccccn2)c2c(=O)n(C)c(=O)n(C)c2n1 | -
CCOc1ccc(C(C)=O)cc1N1C(=O)C2C3C=CC(C3=C(C)C)C2C1=O (centres undefined) | -
O=C(OCc1nnc(-c2ccccc2)o1)C1=COCCO1 | -
O=S(=O)(Nc1cc(Sc2ncn[nH]2)c(O)c2ccccc12)c1ccccc1 | -
COC1=CC(=O)c2c(ccc3ncnc(N)c23)C1=O | -
Cc1cccc(OC2(c3ccccc3)OC(=O)c3ccccc32)c1C (centres undefined) | 91.3
COc1ccc(CC2=CC(=O)c3ccccc3C2=O)cc1 | 128
COC(=O)C(=Cc1ccc(OCc2ccc([N+](=O)[O-])cc2)c(OC)c1)C(=O)OC | -
SMILES | PGC1a acetyl up
Cc1cc(C)cc(OC(=O)CS(=O)c2ccc(C(F)(F)F)cc2[N+](=O)[O-])c1 (centres undefined) | 63.9
Cc1cc(Br)c(OCc2ccc(C(=O)N/N=C/c3ccc[nH]3)cc2)c(Br)c1 | -
CN(C)C(=O)C[C@H]1CC[C@@H](NC(=O)C2CCC2)[C@H](CO)O1 | -
CCOC(=O)c1ccc(NC(=O)Nc2ccc(F)cc2)cc1 | -
O=C(NC1CCCC1)C(c1ccncc1)N(Cc1ccccc1F)C(=O)c1csnn1 (centres undefined) | -
COc1ccc(C#Cc2c(-c3ccccc3)n(-c3ccccc3)c3ccc(CO)cc23)cc1 | 70.8
CN(Cc1c(F)cccc1Cl)c1nnnn1-c1ccccc1 | -
CSC1SCC2C(=O)N(C)C(C(C)C)C(=O)OCC(NC(=O)c3cnc4ccccc4n3)C(=O)NC(C)C(=O)N(C)C1C(=O)N(C)C(C(C)C)C(=O)OCC(NC(=O)c1cnc3ccccc3n1)C(=O)NC(C)C(=O)N2C (centres undefined) | -
COc1ccc2c(c1)c(CC(=O)OCC(N)=O)c(C)n2C(=O)c1ccc(Cl)cc1 | -
CC(C)(C)NC(=O)c1ccc(Sc2ccccc2)c([N+](=O)[O-])c1 | -
C=CCNC(=O)c1ccc(CN2CCC(Cc3ccccc3)CC2)cc1 | -
CCCOc1ccc2c(c1)C(=NN=C(N)N)c1cc(OCCC)ccc1-2 | 75
CC(C)c1nc2sc3c(NCc4ccco4)ncnc3c2c2c1COC(C)(C)C2 | -
COc1ccc(NC(=O)/C(Cl)=C(/Cl)S(=O)Cc2ccccc2)cn1 (centres undefined) | -
O=C(CCN1C(=O)/C(=C/c2ccccc2)SC1=S)NCCCN1CCOCC1 | -
C[C@@H]1CN([C@@H](C)CO)C(=O)CCCn2cc(nn2)CO[C@H]1CN(C)Cc1ccc2c(c1)OCO2 | -
C[C@H](CO)N1C[C@H](C)[C@@H](CN(C)C(=O)C2CCCCC2)Oc2cc(C#Cc3ccncc3)ccc2S1(=O)=O | -
Cn1c(CO)cnc1SCC(=O)c1ccc(Cl)cc1 | -
O=C(Nc1nc2c(s1)CN(Cc1ccccc1)CC2)c1c(F)cccc1F | -
C[C@@](Cc1ccc(O)c(O)c1)(NN)C(=O)O | -
CCOc1ccc(N(C(=O)Nc2ccccc2)C2=NCCC2)cc1 | -
CCOC(=O)c1[nH]c2ccc(OC)cc2c1NC(=O)c1ccc2c(c1)OCO2 | 55
COc1ccc(S(=O)(=O)N(C)C[C@@H]2Oc3ncc(-c4ccccc4)cc3C(=O)N([C@H](C)CO)C[C@@H]2C)cc1 | -
CCOC(=O)CN1C(=O)C(Sc2n[nH]c(-c3ccc(C)cc3)n2)CCc2ccccc21 (centres undefined) | 59
CCCNC(=O)c1nnsc1S(=O)(=O)c1ccc(Cl)cc1 | 82.4
SMILES | PGC1a acetyl up
CC(=O)Nc1cc(C(=O)OCc2cccc([N+](=O)[O-])c2)ccc1C | -
COc1ccc(C(=O)Nc2ccc3c4c(cccc24)CC3)cc1 | -
CCN=C(N/N=C/c1ccc([N+](=O)[O-])cc1)SC | 59.3
CN(C)C(=O)c1ccc(-c2ccc([C@H]3[C@H]4CN(C(=O)CC5CC5)CC(=O)N4[C@H]3CO)cc2)cc1 | -
Cn1cnnc1Sc1ccc(/C=C/C(=O)c2ccc(O)cc2)cc1[N+](=O)[O-] | 58.0
CCOC(=O)NC(=O)CSc1nnnn1-c1ccc(C)cc1 | -
C[C@H]1CN([C@@H](C)CO)S(=O)(=O)c2ccc(-c3cncnc3)cc2O[C@H]1CN(C)C(=O)CN(C)C | -
O=C(Nc1ccccc1N1CCOCC1)C1(c2ccc(Cl)cc2)CCC1 | -
N=c1sccn1CC(=O)Nc1ccccc1Sc1ccccc1 | -
CCOC(=O)C1(Cc2cccc(F)c2)CCN(Cc2c(C)nn(CC)c2C)CC1 | -
O=C(NC1=NCCS1)C1CC(=O)N(c2ccccc2)C1 (centres undefined) | 68
COCCOc1ccc(C(F)(F)F)cc1NC(=O)CN1C(=O)NC2(CCCc3ccccc32)C1=O (centres undefined) | -
O=C(C[C@@H]1C[C@@H]2c3cc(NC(=O)Nc4ccccc4F)ccc3O[C@@H]2[C@@H](CO)O1)NCc1ccc(Oc2ccccc2)cc1 | -
CC1=C(C(N)=O)C(c2ccccc2)n2nc(-c3ccncc3)nc2N1 (centres undefined) | 59.8
O=c1c2c(nc3c(-c4ccc(Cl)cc4)c[nH]n13)CCCC2 | -
COc1ccc(-c2cnc3c(c2)C(=O)N([C@H](C)CO)C[C@H](C)[C@@H](CN(C)C(=O)C2CC2)O3)cc1 | -
C[C@@H](C(=O)Nc1nc2ccc(F)cc2s1)N1C(=O)C2CC=CCC2C1=O (some centres undefined) | -
O=C(CCl)N=c1sccn1Cc1ccccc1Cl | -
C=CCNC(=O)CC1Nc2c3ccccc3nc(=S)n2C1=O (centres undefined) | -
Cc1cccc(C)c1NC(=O)CS(=O)CC(=O)Nc1ccc(F)cc1F (centres undefined) | 57.0
Cc1cccc(S(=O)(=O)N2C[C@@H]3N[C@H](C2)C3c2ccc(-c3ccccc3C)cc2)c1 (some centres undefined) | 166.1
CC(=O)c1c(-c2ccccc2)[nH]c2ccccc12 | 60.5
